Diaph act CS = activates diaphorase or chemically reduces, flagging diaphorase assay artifacts; Diaphorase/resazurin coupled assay, resorufin fluorescence, 16 min; active compounds read high; 1 = vehicle wells, 0 = NADH-free wells; activation factor at 20 µM; 190,000 compounds, 0.005% hits; AID 1229;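 active = diaphorase activity raised at least twofold by the compound at 20 µM; inactive = activation factor below 2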
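Material: purified diaphorase enzyme from Clostridium kluyveri; Also added: 0.114 mM NADH and 0.1 mM resazurin, final amounts; Doses: single compound dose of 20 µM, 1% DMSO final; Times: 16 min enzyme reaction, ambient temperature; Detection: resorufin fluorescence, excitation 544 nm, emission 590 nm; Measure: increased resorufin signal from activators or reducing compounds.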
G6PDH counter = inhibits Leuconostoc G6PDH, flagging false hits in G6PDH-based assays | Purified L. mesenteroides G6PDH, diaphorase/resazurin coupled fluorescence, 45 min | inhibition, % at 5 µM | 200,000 compounds, 0.12% hits | AID 1020
Lmaj promast = Leishmania major promastigote growth inhibition. inhibition, % at 10 µM. AID 1063. 200,000 compounds, 9% hits. Leishmania major promastigotes, resazurin fluorescence viability;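 also: promastigotes grown with compound for 44 hours at 28 °C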
WT yeast gro inh = growth inhibition of WT yeast, mitochondrial fusion screen; mitochondrial fusion phenotypic screen, WT strain; inhibition, % at 10 µM; 190,000 compounds, 2.1% hits; in the data active = inhibition above about 58%; tested in S. cerevisiae
Diaph inh CS = diaphorase inhibition or chemical oxidation counter-screen. diaphorase resazurin-to-resorufin fluorescence, NADH, 16 min; bacterial (C. kluyveri) enzyme, not human. inhibition, % at 20 µM. 190,000 compounds, 0.69% hits. AID 1217;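 active = primary screen inhibition at 20 µM above a set limit, cut at about 50% in these data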;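 also: plate controls were DMSO with full reaction for no effect and wells lacking NADH for full effect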
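Benchmarks: positive control wells lacking NADH, neutral wells with DMSO only. System: bacterial diaphorase enzyme (C. kluyveri). Input: 0.14 U/mL diaphorase, enzyme working solution. Detection: resorufin fluorescence, excitation 544 nm, emission 590 nm. Times: 16-min room-temperature incubation before reading.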
* = called active by the depositor; . = not tested or not shown. Rows were chosen to be rich in hits. Some 11% of all compounds tested hit in one or more screens of this group. Rule as the data show it, unless noted: active = inhibition above about 50%; inactive = the rest.

SMILES	Diaph act CS	G6PDH counter	Lmaj promast	WT yeast gro inh	Diaph inh CS
O=C(NCc1ccccc1)N[C@@H](Cc1c[nH]c2ccccc12)C(=O)O	0.9	15.6	-5.1	17.4	14.9
CC(=O)C(Sc1ncnc2sc3c(c12)CCCC3)C(C)=O	0.9	8.1	11.3	75.9*	10.3
O=C(CCN1Cc2ccccc2C1)c1ccc2c(c1)OCCO2	0.9	2.5	83.2*	5.4	6.3
COC(=O)c1cc(=O)n(CCc2ccc(OC)cc2)c(=Nc2ccc(F)c(Cl)c2)s1	0.8	-5.5	99.8*	6.3	20.8
COc1ccc(/C=N/NC(N)=S)cc1OC(=O)c1cccc2ccccc12	0.9	2.3	98.9*	60.9*	14.1
COc1ccc(C(=O)Oc2cc(/C=N/NC(N)=S)ccc2OC)cc1	0.8	1.5	43.0	55.1	21.1
Cc1nc2c(-c3ccccc3)c(C)nn2c(C)c1CCC(=O)NC(C)CCc1ccco1 (stereo not drawn)	0.7	-4.1	100.0*	4.7	29.8
O=C(c1ccc(N2CCCCC2)c([N+](=O)[O-])c1)N(c1ccccn1)c1ccccn1	1	0.9	-1.3	10.1	3.7
Cc1[nH]c2ccccc2c1C(=O)CSc1nc2cc(S(=O)(=O)N3CCCCC3)ccc2o1	0.7	1.0	54.9*	5.6	30.2
CC(C)(C)CC(C)(C)NC(=O)Nc1cccc([N+](=O)[O-])c1	0.8	5.6	11.3	64.3*	16.4
CCOC(=O)Cn1nc(-c2ccc(Cl)cc2)cc1N	0.8	3.9	54.7*	0.8	15.3
COC(=O)C1=C(C)N(CCc2c[nH]c3ccc(OC)cc23)C(=O)C1	1	3.9	17.9	-2.5	-3.2
O=C(CC(C(=O)N1CCc2ccccc21)n1ccnc1)NCc1ccccc1 (stereo not drawn)	0.9	10.7	100.1*	-6.6	11.3
COCCCNCCOc1ccc(C(C)(C)c2ccccc2)cc1	0.9	6.6	99.7*	37.0	11.9
CN(CC(=O)Nc1ccc(F)c(F)c1F)C(=O)/C=C/c1ccc(Cl)cc1	1.1	-5.7	-8.3	-1.1	-11.3
CC(C)c1ccc(C2C3CSCC=C3C(C#N)=C(N)C2(C#N)C#N)cc1 (stereo not drawn)	0.7	2.7	97.8*	19.5	26.3
CC(=O)NC(c1ccc([N+](=O)[O-])cc1)c1c(O)ccc2ccccc12 (stereo not drawn)	0.7	11.6	48.7	-1.7	29.0
Cc1nc2cc(-c3ccc(Cl)cc3)nn2c(NCCN(C)C)c1C	1.2	20.4	100.3*	22.4	-24.6
CC(C)CCNC(=O)NC(=O)COC(=O)CNC(=O)C1CCCCC1	1.2	10.9	-1.3	-23.0	-17.0
CCOc1cc(CNCCc2ccccc2)ccc1OCC(=O)NC(C)(C)C	1	-2.5	99.8*	-6.9	2.6
CCCCN1CCc2c1nc1ccc(Br)cc1c2N	0.9	0.9	100.8*	12.6	10.7
CCCCOCCCn1c(-c2ccco2)nc2nc3ccccc3nc21	0.8	4.6	31.0	8.2	16.7
CCC(C(=O)NC1CCCCC1)n1c(SCc2ccccc2F)nc2ccncc21 (stereo not drawn)	0.8	17.0	-4.2	-18.0	19.8
CCCn1c(SCC(=O)NCc2ccc(OC)cc2)n[nH]c1=O	0.8	1.8	-8.3	10.7	18.6
COC(=O)c1ccc(NC(=O)Cn2c(-c3nonc3N)nc3ccccc32)cc1	1.1	9.6	-0.4	-12.4	-6.5
SMILES	Diaph act CS	G6PDH counter	Lmaj promast	WT yeast gro inh	Diaph inh CS
O=C(Nc1nc(-c2ccccn2)cs1)c1ccc(Cl)s1	1.1	15.5	100.2*	66.5	-10.2
CC(=O)c1cccc(NC(=O)c2ccc(-c3ccccc3[N+](=O)[O-])o2)c1	0.8	8.6	74.8*	14.8	22.9
CCOC(=O)c1c(NC(NC(=O)C(C)C)C(Cl)(Cl)Cl)sc2c1CCC2 (stereo not drawn)	0.8	7.1	86.0*	65.7*	22.3
COc1cc2c(cc1NC(=O)C(C)Sc1ccc(NC(C)=O)cc1)oc1ccccc12 (stereo not drawn)	0.2	-22.0	36.2	44.1	82.3*
COc1ccc(OC)c(-n2c(C)ccc2-c2ccc(S(C)(=O)=O)cc2)c1	0.7	-1.7	4.0	11.2	28.1
CCOC(=O)C1(Cc2cccc(OC)c2)CCN(Cc2ccc(OC)c(O)c2)CC1	1	3.7	84.7*	-13.2	2.6
CN(C)C(=O)CSc1nc(-c2ccccc2)nc2c1CCCC2	0.9	0.1	8.9	-20.3	7.6
CCC(C)(C)NC(=O)C(c1ccc(OC)cc1)N(Cc1cccs1)C(=O)CCC(=O)Nc1cc(C)on1 (stereo not drawn)	0.9	5.0	97.4*	-4.3	9.2
CCCn1c(SCC(=O)NCCc2ccc(Cl)cc2Cl)n[nH]c1=O	1	3.7	-3.5	-19.9	-4.5

High-throughput results: PubChem, several laboratories
